Tests used:
[1] = test system: HeLa; experiment: Cytotoxicity against human HeLa cells after 72 hrs by MTT assay; format: functional, cell-based
Method in brief: (§1)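 Cells seeded at 4.5 to 5.0 × 10^4 cells/mL/well in 24-well plates, exposed to compounds in DMSO for 72 h. MTT in PBS pH 7.2 added, formazan dissolved in DMSO, absorbance read at 540 nm. % growth inhibition = (1 − treated/untreated absorbance) × 100. Three independent experiments in quadruplicate.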

[2] = test system: SW480; experiment: Cytotoxicity against human SW480 cells after 72 hrs by MTT assay; format: functional, cell-based; settings: SW480, 72 h; method in brief: as §1
[3] = test system: SW-620; experiment: Cytotoxicity against human SW620 cells after 72 hrs by MTT assay; format: functional, cell-based; settings: SW-620, 72 h; method in brief: as §1
[4] = test system: K562; experiment: Cytotoxicity against human K562 cells after 72 hrs by MTT assay; format: functional, cell-based; settings: K562, 72 h; method in brief: as §1
[5] = biological target: DNA topoisomerase 2-alpha (Homo sapiens, UniProt P11388); experiment: Inhibition of human DNA topoisomerase 2-mediated Crithidia fasciculata kDNA decatenation using ethidium bromide staining by agarose gel electrophoresis
Method in brief: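 Crithidia fasciculata kDNA (5 µg/mL) with 4 units human Topo II in 30 mM Tris–HCl pH 7.6, 60 mM NaCl, 8 mM MgCl2, 15 mM 2-mercaptoethanol, 3 mM ATP, 8% DMSO, 30 min at 37 °C. Proteinase K follows, then chloroform/isoamyl extraction and agarose gel with ethidium bromide. Decatenated plus linear DNA quantified densitometrically as % of total. Screened at 160 µM, IC50 from 1–160 µM curves.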

Chain of DNA topoisomerase 2-alpha (P11388 whole entry): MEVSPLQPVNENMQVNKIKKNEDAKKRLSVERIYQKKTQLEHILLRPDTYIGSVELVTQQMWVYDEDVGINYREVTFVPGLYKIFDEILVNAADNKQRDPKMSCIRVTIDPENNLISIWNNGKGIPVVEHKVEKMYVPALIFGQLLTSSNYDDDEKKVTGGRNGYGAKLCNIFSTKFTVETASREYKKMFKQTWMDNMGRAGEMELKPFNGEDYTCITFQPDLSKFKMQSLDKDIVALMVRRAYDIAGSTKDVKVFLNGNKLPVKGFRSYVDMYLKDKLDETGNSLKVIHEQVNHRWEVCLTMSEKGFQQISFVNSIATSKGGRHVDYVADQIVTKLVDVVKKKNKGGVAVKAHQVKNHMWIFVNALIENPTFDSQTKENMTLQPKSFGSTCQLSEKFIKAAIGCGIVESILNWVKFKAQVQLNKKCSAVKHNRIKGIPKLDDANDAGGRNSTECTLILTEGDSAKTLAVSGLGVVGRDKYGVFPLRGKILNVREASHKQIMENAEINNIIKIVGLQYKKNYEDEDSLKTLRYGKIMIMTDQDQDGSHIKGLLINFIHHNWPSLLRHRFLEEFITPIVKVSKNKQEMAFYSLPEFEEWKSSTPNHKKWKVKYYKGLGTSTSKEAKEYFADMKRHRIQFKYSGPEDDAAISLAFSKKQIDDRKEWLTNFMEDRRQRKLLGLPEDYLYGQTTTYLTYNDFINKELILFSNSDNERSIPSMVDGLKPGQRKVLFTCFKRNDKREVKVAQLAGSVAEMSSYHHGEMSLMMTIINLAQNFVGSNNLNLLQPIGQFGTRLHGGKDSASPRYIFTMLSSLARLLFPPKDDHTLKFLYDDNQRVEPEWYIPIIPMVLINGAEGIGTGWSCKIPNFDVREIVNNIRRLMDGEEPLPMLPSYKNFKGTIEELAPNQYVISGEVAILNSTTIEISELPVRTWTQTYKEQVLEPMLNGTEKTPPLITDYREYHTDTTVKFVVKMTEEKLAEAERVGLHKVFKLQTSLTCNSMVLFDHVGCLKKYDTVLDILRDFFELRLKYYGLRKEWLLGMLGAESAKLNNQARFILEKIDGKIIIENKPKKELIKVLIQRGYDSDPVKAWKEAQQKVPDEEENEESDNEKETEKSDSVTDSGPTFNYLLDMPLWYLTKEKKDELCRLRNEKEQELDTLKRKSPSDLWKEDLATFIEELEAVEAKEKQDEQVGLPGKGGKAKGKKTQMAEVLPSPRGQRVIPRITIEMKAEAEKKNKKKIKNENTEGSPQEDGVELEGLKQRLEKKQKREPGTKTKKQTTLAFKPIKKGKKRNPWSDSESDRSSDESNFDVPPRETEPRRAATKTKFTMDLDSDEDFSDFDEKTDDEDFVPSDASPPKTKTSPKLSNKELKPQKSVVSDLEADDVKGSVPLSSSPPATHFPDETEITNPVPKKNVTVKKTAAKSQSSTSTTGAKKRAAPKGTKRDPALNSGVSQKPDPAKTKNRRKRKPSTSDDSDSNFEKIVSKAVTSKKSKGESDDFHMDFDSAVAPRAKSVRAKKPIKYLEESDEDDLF

| SMILES | IC50 [1] [µM] | IC50 [2] [µM] | IC50 [3] [µM] | IC50 [4] [µM] | IC50 [5] [µM] |
| --- | --- | --- | --- | --- | --- |
| COc1cccc(Nc2c3cc(F)ccc3nc3sc(SC)nc23)c1 | 15.8 | 13.7 | 12.2 |  |  |
| CSc1nc2c(Nc3cccc(/C(C)=N\O)c3)c3ccccc3nc2s1 | 34.2 | 37.3 | 39.4 | 32.8 |  |
| CSc1nc2c(Nc3cc(N)cc(CO)c3)c3ccccc3nc2s1 | > 80 | > 80 | > 80 | > 80 | 18 |
| CCN(CC)CCCNc1nc2c(Nc3ccc(Cl)cc3)c3ccccc3nc2s1 | 8.82 | 4.92 | 7.48 | 3.36 |  |
| CSc1nc2c(Nc3ccc(Cl)cc3)c3ccccc3nc2s1 | > 80 | > 80 | > 80 | 79.5 | 20.5 |
| c1ccc(Nc2c3ccccc3nc3sc(N4CCOCC4)nc23)cc1 | > 80 | > 80 | > 80 | > 80 |  |
| COc1ccc(Nc2c3cc(F)ccc3nc3sc(SC)nc23)cc1 | > 80 | > 80 | > 80 | 54.9 |  |
| CSc1nc2c(Nc3cccc(C(F)(F)F)c3)c3ccccc3nc2s1 | 43.3 | 65.1 | 62.3 | 67.1 | 15.4 |
| Clc1c2ccccc2nc2sc(N3CCOCC3)nc12 | > 80 | > 80 | > 80 | > 80 |  |
| CCN(CC)CCCNc1nc2c(Nc3ccccc3)c3ccccc3nc2s1 | 6.27 | 6.9 | 16.6 | 7.52 |  |
| c1ccc(Nc2c3ccccc3nc3sc(N4CCCCC4)nc23)cc1 | > 80 | > 80 | > 80 | > 80 |  |
| CCN(CC)CCNc1nc2c(Nc3ccc(C#N)cc3)c3ccccc3nc2s1 | 15.2 | 14.2 | 16.5 | 8.36 |  |
| COc1cc(NS(C)(=O)=O)ccc1Nc1c2ccccc2nc2ccccc12 [AMSACRINE] | 9.5 | 27.7 | 16.7 | 19.9 | 9.94 |
| CSc1nc2c(Nc3cccc(O)c3)c3ccccc3nc2s1 | > 80 | > 80 | > 80 | > 80 | 64.3 |
| CSc1nc2c(Nc3cccc(NC(C)=O)c3)c3ccccc3nc2s1 | > 80 | > 80 | > 80 | > 80 | 29.6 |
| CCN(CC)CCNc1nc2c(Nc3cccc(C#N)c3)c3ccccc3nc2s1 | 13.3 | 13.1 | 14.6 | 12.5 |  |
| CCN(CC)CCCNc1nc2c(Nc3cccc(Cl)c3)c3ccccc3nc2s1 | 7.46 | 7.91 | 10.2 | 9.84 | 40.9 |
| CNc1cccc(Nc2c3ccccc3nc3sc(SC)nc23)c1 | 46.2 | > 80 | > 80 | 46.9 | 12.3 |

| SMILES | IC50 [1] [µM] | IC50 [2] [µM] | IC50 [3] [µM] | IC50 [4] [µM] | IC50 [5] [µM] |
| --- | --- | --- | --- | --- | --- |
| CCN(CC)CCNc1nc2c(Nc3ccc(OC)cc3)c3ccccc3nc2s1 | 13.6 | 12 | 16.4 | 10.9 |  |
| CCN(CC)CCNc1nc2c(Nc3ccccc3)c3ccccc3nc2s1 | 16 | 37.7 | 21.6 | 16.8 | 169 |
| CSc1nc2c(Nc3cccc(C#N)c3)c3cc(F)ccc3nc2s1 | > 80 | > 80 | > 80 | 55.4 |  |
| CN1CCN(c2nc3c(Cl)c4ccccc4nc3s2)CC1 | > 80 | > 80 | > 80 | > 80 |  |
| Clc1c2ccccc2nc2sc(N3CCCCC3)nc12 | > 80 | > 80 | > 80 | > 80 |  |
| CSc1nc2c(Nc3cccc(C(C)=O)c3)c3ccccc3nc2s1 | > 80 | > 80 | > 80 | > 80 |  |
| CN1CCN(c2nc3c(Nc4ccccc4)c4ccccc4nc3s2)CC1 | 60.7 | 41.8 | > 80 | 73 |  |
| CCN(CC)CCCNc1nc2c(Nc3cccc(C#N)c3)c3ccccc3nc2s1 | 19.2 | 11.5 | 19.7 | 12.9 |  |
| CCN(CC)CCNc1nc2c(Nc3cccc(Cl)c3)c3ccccc3nc2s1 | 9.12 | 14.3 | 17.8 | 12.2 |  |
| CSc1nc2c(Nc3cccc(Cl)c3)c3ccccc3nc2s1 | 69.4 | > 80 | > 80 | 80.3 | 21.2 |
| CCN(CC)CCNc1nc2c(Nc3cccc(OC)c3)c3ccccc3nc2s1 | 19.2 | 11.5 | 20 | 23.5 |  |
| CSc1nc2c(Nc3ccccc3)c3cc(F)ccc3nc2s1 | > 80 | > 80 | > 80 | > 80 |  |
| CSc1nc2c(Nc3ccc(C#N)cc3)c3cc(F)ccc3nc2s1 | > 80 | > 80 | > 80 |  |  |
| CCN(CC)CCNc1nc2c(Nc3ccc(Cl)cc3)c3ccccc3nc2s1 | 10.2 | 12.6 | 12.2 | 7.26 |  |
| CSc1nc2c(Nc3cccc(N)c3)c3ccccc3nc2s1 | > 80 | > 80 | > 80 | > 80 | 16.7 |
| CSc1nc2c(Nc3ccccc3)c3ccccc3nc2s1 | > 80 | > 80 | > 80 | > 80 |  |
| CCOC(=O)c1cccc(Nc2c3ccccc3nc3sc(SC)nc23)c1 | > 80 | > 80 | > 80 | > 80 |  |
| CCN(CC)CCCNc1nc2c(Nc3ccc(C#N)cc3)c3ccccc3nc2s1 | 24.2 | 22.7 | 29.2 | 12.9 |  |

Reference: ChEMBL document CHEMBL1139240, “Synthesis, cytotoxic activity, DNA topoisomerase-II inhibition, molecular modeling and structure-activity relationship of 9-anilinothiazolo[5,4-b]quinoline derivatives” (Bioorg Med Chem, 2009)
